# ASAP1 inh = ASAP1 ArfGAP inhibition | Q9ULH1 | inhibition, % at 16.5 µM | ASAP1-stimulated ARF1 GTP hydrolysis, GDP FP detection | AID 624377 | 0.19% of 360,000 active; in the data active = inhibition above about 25%
# IDE cell activ = activators of human insulin-degrading enzyme in cells. AID 493087. 0.073% of 340,000 active. activation, % at 5.96 µM. HEK cells, FAbeta-B cleavage, fluorescence polarization; 0% vehicle, 100% cell-free pure enzyme wells;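 active = activation above the mean of all tested compounds plus 3 SD, set per screening campaign, cut at about 17% in these data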
# PREPL inh = human PREPL enzyme inhibition. inhibition, % at 5.96 µM. 0.68% of 320,000 active. Q4J6C6. recombinant PREPL, fluorescence polarization activity-based probe; in the data active = inhibition above about 43%
# ARFGAP1 inh = inhibitors of rat ARFGAP1 | AID 651572 | Arfgap1-stimulated ARF1 GTP hydrolysis, GDP FP detection | Q62848 | inhibition, % at 16.5 µM | 0.26% of 360,000 active;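 active = inhibition above a per-plate limit, mean inhibition of low control wells plus 3 SD, cut at about 25% in these data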
#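 Assay system: Rat Arfgap1 GAP domain (His6, aa 1-136), purified enzyme | Buffer or medium: HEPES 25 mM pH 7.5, NaCl 150 mM, MgCl2, DTT | Schedule: GTP hydrolysis reaction 2 h at 25 °C | Signal: FP of antibody-bound GDP Alexa 633 tracer, ex 620/em 688 nm | Measure: Percent inhibition of Arfgap1-stimulated GTP hydrolysis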
# IDE inh = inhibits human insulin-degrading enzyme in HEK cells; P14735; FAbetaB cleavage, fluorescence polarization; inhibition, % at 5.59 µM; 0.41% of 320,000 active;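 active = percent inhibition above the average of all tested compounds plus 3 SD, set per screening campaign, cut at about 16% in these data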;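 note: IDE supplied by intact live HEK cells; FP after avidin binding of uncleaved biotin substrate so inhibition keeps polarization high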
# ASAP1 inh confirm = confirmation of human ASAP1 inhibitors; ASAP1-stimulated Arf1 GTPase, GDP fluorescence polarization; AID 624431; shares compounds with ASAP1 inh; inhibition, % at 16.5 µM; 37% of 620 active;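 active = mean inhibition over triplicates exceeds the hit threshold derived for the earlier primary screening run, cut at about 25% in these data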
# ARFGAP1 confirm = confirmation of rat ARFGAP1 inhibitors | 30% of 890 active | shares compounds with ARFGAP1 inh | ARFGAP1-stimulated ARF1 GTP hydrolysis, GDP tracer FP | inhibition, % at 16.5 µM;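 active = average inhibition over triplicates above the hit cutoff set in the earlier primary screen, cut at about 25% in these data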
# Target sequence (Q62848 whole entry, looked up): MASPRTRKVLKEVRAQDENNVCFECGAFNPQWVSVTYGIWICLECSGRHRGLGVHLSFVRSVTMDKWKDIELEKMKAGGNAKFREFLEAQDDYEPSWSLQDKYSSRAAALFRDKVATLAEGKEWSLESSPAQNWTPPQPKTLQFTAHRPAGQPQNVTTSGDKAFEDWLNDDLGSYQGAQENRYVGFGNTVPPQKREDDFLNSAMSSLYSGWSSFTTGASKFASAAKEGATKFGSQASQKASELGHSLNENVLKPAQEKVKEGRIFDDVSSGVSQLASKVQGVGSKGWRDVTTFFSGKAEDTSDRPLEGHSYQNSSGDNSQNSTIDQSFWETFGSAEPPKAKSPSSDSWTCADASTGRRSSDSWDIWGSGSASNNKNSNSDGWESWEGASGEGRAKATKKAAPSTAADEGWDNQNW
# Numbers stand for hits; . = inactive; / = no result given. Rows were chosen to be rich in hits. Some 1.2% of all compounds tested hit in one or more screens of this group.
SMILES,ASAP1 inh,IDE cell activ,PREPL inh,ARFGAP1 inh,IDE inh,ASAP1 inh confirm,ARFGAP1 confirm
Cc1ccc(N(CCC#N)C(=O)CSc2nnc3ccccn23)cc1,.,.,.,.,.,/,/
CSCC[C@H](NC(=O)N1CCn2c1nc1ccccc12)C(=O)NCc1ccco1,.,.,.,.,.,/,/
O=C(Nc1nnc(-c2ccc3c(c2)OCCO3)o1)c1ccc(Cc2ccccc2)cc1,133,.,.,92,.,139,155
O=C(Nc1ccc(N2CCCC2)cc1)c1cc2ccccc2o1,43,.,.,77,.,146,.
COc1cccc(OC)c1-c1nn2c(-c3cc(-c4ccccc4)n[nH]3)nnc2s1,129,.,.,130,.,167,182
O=c1[nH]c(Nc2ccccc2Cl)cc2ccccc12,48,.,.,29,.,.,.
COc1ccc(-n2c(N)c(C(=O)NCC3CCCO3)c3nc4ccccc4nc32)c(OC)c1 (configuration not stated),31,.,.,28,.,.,.
CCN1/C(=C/C(C)=C/c2sc3ccccc3[n+]2CC)Sc2ccccc21,.,.,.,.,.,/,/
COC(=O)c1c(C)[nH]c(O)c1C=Nc1ccc(Oc2ccccc2)cc1,.,.,.,.,.,/,/
CSc1ccccc1OCc1cc(C(=O)N(C)C(C)c2nc(C)cs2)no1 (configuration not stated),.,.,.,.,.,/,/
O=C(Nc1cccc(-c2cn3ccccc3n2)c1)c1cc2ccccc2oc1=O,36,.,.,47,.,62,72
CCN1CCN(Cc2ccc(NC(=O)c3cc(NC(=O)c4cncc(-c5cccs5)c4)cc(OC)c3)cc2C(F)(F)F)CC1,37,/,.,52,.,82,92
CC1CCN(c2ccc(-c3ccc(NC(=O)C(F)(F)F)cc3)nn2)CC1,/,.,.,/,.,/,/
COc1cccc(/C=C2/Sc3ccc(C(=O)NCCN4CCCCCC4)cc3NC2=O)c1,31,.,.,29,.,36,37
COc1ccc2c(c1O)C(=O)c1ccccc1C2=O,/,/,.,/,.,/,/
Cc1ccc2nc(SCC(=O)N3CCC(C)CC3)nc(=O)n2c1,37,.,.,62,.,43,69
NC(=O)C1CCN(C2=C(Cl)C(=O)c3ccccc3C2=O)CC1,41,.,.,29,.,.,.
COc1cc2cnc(-c3ccccc3)cc2cc1OC,.,.,.,.,.,/,/
COC(=O)c1c(N)n(CCCN2CCOCC2)c2nc3ccccc3nc12,.,.,.,.,.,/,/
Cn1c(SCC(=O)NCCNC(=O)CSc2nnc(C(F)(F)F)n2C)nnc1C(F)(F)F,.,.,.,.,.,/,/
O=C1C(Nc2ccccc2)=C/C(=N/S(=O)(=O)c2cccs2)c2ccccc21,/,.,.,/,.,/,/
CC1(C(=O)Nc2ccc3ccccc3c2)CCC(=O)N1CCOc1ccccc1 (configuration not stated),.,/,/,.,/,/,/
Cc1cc(N2CCN(C)CC2)nc2ccc(NC(=O)c3cccnc3Cl)cc12,49,.,.,29,.,25,28
CC[n+]1ccc(/C=C/c2ccc(N(C)C)cc2)c2ccccc21,43,.,/,37,/,53,50
Cc1onc(-c2c(F)cccc2Cl)c1C(=O)O/N=C(\N)c1ccc([N+](=O)[O-])o1,.,.,.,.,.,/,/
Cc1cccc(NC(=O)Cn2cnc3c(oc4ccccc43)c2=O)c1C,33,.,.,29,.,49,59
O=C(CC(=O)c1cccc([N+](=O)[O-])c1)Nc1ccccc1Cl,.,.,.,.,.,/,/
Cc1ccc(-c2nn(-c3ccccc3)cc2/C=C/C(=O)Nc2nccs2)cc1,34,.,.,52,.,.,68
CCN1CCN(Cc2ccc(NC(=O)c3ccc(C)c(NC(=O)c4c[nH]c5cc(C(F)(F)F)ccc5c4=O)c3)cc2C(F)(F)F)CC1,43,.,.,45,.,53,70
Cn1cccc1C(=O)OCC(=O)Nc1sccc1C#N,.,.,.,.,.,/,/

# Source: PubChem (The Scripps Research Institute Molecular Screening Center)
